Folding enthalpy and Tm data for 37 sequences are collected here from the array DNA melting data of Ke et al. (doi:10.1101/2024.01.08.574731).

Data set [1] is described as follows: folding enthalpy; higher = less favourable; fluorescence melt of hairpins on a sequencing array, two-state fit. The following applies: sodium 0.088 M. In short, it runs like this: (§1)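 Bootstrapped two-state fits yielded melting temperature and folding enthalpy for library hairpins. Cy3 fluorescence, with annealed Cy3 and quencher oligos, was imaged on a sequenced MiSeq flow cell in 50 mM Na-HEPES pH 8.0, 25 mM NaCl in 2.5 °C steps up to 60 °C, and normalised to pre-quench Cy3 and to control constructs. Four replicates were combined by inverse variance, and fitted temperatures were raised by 9.35 °C to match UV melts.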

The nature of data set [2]: melting temperature; fluorescence melt of hairpins on a sequencing array, two-state fit, raised by 9.35 °C to match UV melts. The following applies: sodium 0.088 M. In short, it runs like this: as §1

For the sequence GCGACCTATCGC ((((....)))), the folding enthalpy in data set [1] is -28.4 kcal/mol. In addition, the Tm in data set [2] was 49.3 °C.

In the case of GCGTAAACGAAAGTTCGC (((..(((....)))))), in data set [1], the folding enthalpy was -33.7 kcal/mol. In addition, the Tm in data set [2] was 48.2 °C.

As to GCTCCCGGAAACGGAAGC (((.(((....))).))), the folding enthalpy in data set [1] is -28.6 kcal/mol. The Tm in data set [2] amounted to 50 °C.

In the case of GTTTGCGGAAACGTAGAC ((.(.((....)).).)), the folding enthalpy in data set [1] is -20.5 kcal/mol. For the same sequence, the Tm in data set [2] stood at 30.7 °C.

In the case of GGCGTCGAAAGACTGCC ((((((....))).))), in data set [1], the folding enthalpy is -36.4 kcal/mol. Moreover, the Tm in data set [2] amounted to 57 °C.

On to CGGCCGGAAACGGACCG ((((((....))).))), for which, in data set [1], the folding enthalpy is -25 kcal/mol. Also, the Tm in data set [2] turned out to be 54.6 °C.

Regarding GATCCAGAGTGGATC ((((((...)))))), the folding enthalpy in data set [1] is -31.3 kcal/mol. In addition, the Tm in data set [2] was 48.8 °C.

With GGACTCGAAAGAGCATCC ((((((....)))..))), in data set [1], the folding enthalpy is -9.49 kcal/mol. In data set [2], the Tm came to 24.9 °C.

For the sequence GCCCAGCGAAAGCGGAGC ((.(.((....)).).)), the folding enthalpy in data set [1] was -12.7 kcal/mol. In addition, the Tm in data set [2] amounted to 53.1 °C.

For the sequence GCTGAAGGAAACTTTAGC (((.(((....))).))), in data set [1], the folding enthalpy is -29.2 kcal/mol. Also, in data set [2], the Tm was 41.5 °C.

GATCAGATTACTGATC ((((((....)))))): the folding enthalpy in data set [1] is -30.3 kcal/mol. In addition, the Tm in data set [2] amounted to 50 °C.

Turning to GCGGGACGAAAGTCCGC (((.(((....)))))), in data set [1], the folding enthalpy is -23.1 kcal/mol. The Tm in data set [2] came out at 69.2 °C.

Take GCCTACGGAAACGTAGAC (.(((((....))))).): the folding enthalpy in data set [1] is -18.1 kcal/mol. Also, the Tm in data set [2] turned out to be 41.8 °C.

In the case of CGGACGGAAACGTCACCG ((((((....)))..))), the folding enthalpy in data set [1] was -11.6 kcal/mol. The Tm in data set [2] was 34.4 °C.

Consider GATCCTGTTCAGGATC ((((((....)))))), for which, in data set [1], the folding enthalpy was -39.1 kcal/mol. In addition, the Tm in data set [2] stood at 56.8 °C.

Turning to GCGGTGCGAAAGCTCGGC ((.(.((....)).).)), in data set [1], the folding enthalpy is -19.1 kcal/mol. Moreover, in data set [2], the Tm turned out to be 51 °C.

GGCTCCGAAAGGAATGCC ((((((....)))..))): the folding enthalpy in data set [1] was -26.9 kcal/mol. In data set [2], the Tm turned out to be 51.3 °C.

For the sequence GGGAGTTCGAAAGAACCC (((..(((....)))))), in data set [1], the folding enthalpy was -18.2 kcal/mol. For the same sequence, the Tm in data set [2] is 47.9 °C.

For the sequence GGGTTCTCGAAAGAGCCC (((..(((....)))))), the folding enthalpy in data set [1] was -26.5 kcal/mol. The Tm in data set [2] was 48.1 °C.

Take GGTGAGACGAAAGTCACC (((..(((....)))))): the folding enthalpy in data set [1] is -17.1 kcal/mol. Further, the Tm in data set [2] was 46.8 °C.

For GATGGCCGAAAGGCTATC (((.(((....))).))), the folding enthalpy in data set [1] was -27.8 kcal/mol. The Tm in data set [2] came out at 57.5 °C.

Consider GGGTTAGAAATAACCC ((((((....)))))), for which, in data set [1], the folding enthalpy was -36.4 kcal/mol. Also, in data set [2], the Tm stood at 53.1 °C.

For the sequence GCTGCCGAAAGGCGAAGC ((((((....)))..))), the folding enthalpy in data set [1] is -15.5 kcal/mol. In addition, the Tm in data set [2] is 49 °C.

Regarding CTGTGGAAACACAG (((((....))))), the folding enthalpy in data set [1] is -19.7 kcal/mol. Also, the Tm in data set [2] was found to be 52.1 °C.

On to GTCGGTGGAAACACCAAC ((.((((....)))).)), for which the folding enthalpy in data set [1] is -18.1 kcal/mol. For the same sequence, the Tm in data set [2] was found to be 39.4 °C.

For the sequence GCTTTGCGAAAGCTAGGC ((.(.((....)).).)), the folding enthalpy in data set [1] is -15.7 kcal/mol. Further, the Tm in data set [2] was determined as 44.7 °C.

On to GTCTGCGAAAGCACAGAC ((((((....)))..))), for which the folding enthalpy in data set [1] was -18.6 kcal/mol. For the same sequence, the Tm in data set [2] is 46.3 °C.

Turning to GCCGTCGGAAACAACGGC (((((.(....).))))), the folding enthalpy in data set [1] was -47.5 kcal/mol. In addition, in data set [2], the Tm was found to be 53.9 °C.

For GTGCCCGAAAGGGTGCAC ((((((....)))..))), in data set [1], the folding enthalpy was -14.6 kcal/mol. Besides, in data set [2], the Tm came to 55.3 °C.

Take GGGCAGTCGAAAGACCCC (((..(((....)))))): the folding enthalpy in data set [1] was -21.6 kcal/mol. Moreover, the Tm in data set [2] turned out to be 41.7 °C.

As to GCCCAGGCGAAAGCCGGC (((..(((....)))))), in data set [1], the folding enthalpy is -10.1 kcal/mol. Further, the Tm in data set [2] is 62 °C.

Take GCGTTCCGAAAGGACCGC (((.(((....))).))): in data set [1], the folding enthalpy is -46.4 kcal/mol. For the same sequence, in data set [2], the Tm is 58.4 °C.

Turning to GCCGCACCGAAAGGTGGC (((..(((....)))))), the folding enthalpy in data set [1] is -8.56 kcal/mol. In addition, in data set [2], the Tm was found to be 53.5 °C.

Regarding GTGAGAGGAAACTTTCAC ((((.((....)).)))), the folding enthalpy in data set [1] is -23.8 kcal/mol. For the same sequence, the Tm in data set [2] was 35.1 °C.

For GATCAATCTCTTGATC ((((((....)))))), in data set [1], the folding enthalpy was -30.1 kcal/mol. Besides, the Tm in data set [2] worked out at 43.2 °C.

Consider GTGTCGGGAAACCGATAC ((.((((....)))).)), for which the folding enthalpy in data set [1] was -28.6 kcal/mol. In addition, the Tm in data set [2] turned out to be 52.1 °C.

For CGCCCGGAAACGGTAGCG ((((((....)))..))), the folding enthalpy in data set [1] was -30.4 kcal/mol. Further, the Tm in data set [2] stood at 50.9 °C.
